Screening data: PubChem, several laboratories
TROY NFkB inh = TROY signaling inhibition. Q293 LMP1-TROYcd NF-kB luciferase reporter, 4 h. inhibition, % at 10 µM. actives 0.98% (n = 360,000);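 active means compounds whose plate-normalised and pattern-corrected inhibition of the luciferase reporter signal at the single screening dose is 50% or more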
CaV13 ICDI inh = Primary screen for inhibitors of IQ motif and Ca2+-dependent inactivation inhibitor domain binding in CACNA1D, Förster resonance energy transfer in living cells, … | HEK cells, CFP/YFP FRET ICDI-IQ, plate reader, 10 min; percent FRET-ratio fall versus neutral wells | inhibition, % at 12.3 µM | actives 0.098% (n = 340,000) | AID 743397;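 active means mean replicate inhibition of at least 30% and at least 1% of replicates passing that level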;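 further: 0% = median of the neutral control wells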
Xi reactivation = reactivates the inactive X chromosome in mouse fibroblasts. XiGFP mouse fibroblasts, % GFP-positive cells imaging, 3 d; cells co-treated with 5-aza-dC sensitizer; scaled so ellipticine positive control = 100%. activation, % at 7.58 µM. actives 0.055% (n = 360,000);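 active means mean normalized replicate activation at least 10% and every replicate at or above 10%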;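 further: 0% = median of on-plate neutral control wells and 100% = ellipticine 6 µM median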
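Material: XiGFP fibroblasts, SV40-immortalized; Buffer or medium: DMEM containing 5-aza-dC; Compound dosing: single point; Times: 3 days compound exposure.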
TWEAK Fn14 block = TWEAK-Fn14 signaling inhibition; TWEAK-stimulated Fn14 reporter cells, luciferase luminescence, 8 h; inhibition, % at 10 µM; actives 2% (n = 360,000); AID 1159606; in the data active means inhibition above about 50%
LGR2 antag = blocks bursicon-induced cAMP signaling via Drosophila LGR2 | HEK293 LGR2, CRE-luciferase, bursicon-stimulated, 4 h | inhibition, % at 9.99 µM | AID 720647 | actives 0.35% (n = 380,000);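 active means drop in luminescence signal, shown as inhibition above about 50% in the replicate tests, limit read from the data, passing the limit was not always enough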;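 further: agonist challenge used bursicon conditioned medium at about half maximal strength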
Starred values were filed as active, the others as inactive; ? = inconclusive; · = not tested or not shown. Compounds with a hit are over-represented: about 2% of the library has one in this group of screens.

SMILES	TROY NFkB inh	CaV13 ICDI inh	Xi reactivation	TWEAK Fn14 block	LGR2 antag
O=C(N/N=C/C(Br)=C/c1ccccc1)c1n[nH]c2c1CCC2	26	·	·	5	·
COc1ccc(NC(=O)c2ccccc2)cc1NS(=O)(=O)c1ccc(F)cc1	3	-5	0	-12	3
COc1cccc(NC(=O)Nc2nc(SC)ns2)c1	-10	-3	0	56*	0
COc1ccc(NC(=O)c2ccc(S(=O)(=O)N(C)c3ccccc3)cc2)cc1S(=O)(=O)N1CCOCC1	28	-5	0	10	9
CCCC(=O)Nc1ccc2c(c1)OC[C@H](C)N(C(=O)c1ccccc1F)C[C@H](C)[C@@H](OC)CN(C)C2=O	·	·	0	·	5
NCC[C@H]1CC[C@@H](NS(=O)(=O)Cc2ccccc2)[C@@H](CO)O1	·	·	0	·	-20
CC(C)C(=O)N1CCN(c2ccc(NC(=O)c3cccs3)cc2Cl)CC1	16	-5	0	-10	·
O=C(Nc1ccc(NC(=O)c2ccco2)cc1)c1ccc2c(c1)OCO2	·	1	·	68*	-26
COc1ccc2c3c([nH]c2c1)[C@H](CO)N(C(C)=O)CC31CCN(C(=O)CN2CCOCC2)CC1	·	·	0	·	?
CCOc1ccc(NC(=O)CCCc2cc(-c3ccc(OCC)cc3)on2)cc1	-6	-5	·	-20	·
Cc1ccn2cc(-c3ccc(Br)cc3)nc2c1	33	-16	·	73*	59*
CCc1ccc(-c2nc(-c3ccncc3)no2)cc1	34	-7	·	76*	·
CC(C)(C)n1ncc2c(=O)n(CC(=O)N3CCc4ccccc43)cnc21	60*	·	·	59*	·
O=c1c(O)c(-c2ccccc2)oc2cc(O)cc(O)c12	-18	·	·	55*	-24
O=C(Nc1ccc(OC(F)F)cc1)Nc1cccc(C(F)(F)F)c1	46	-4	·	59*	·
CCOC(=O)c1ccccc1NC(=O)COC(=O)C1CC(=O)N(c2ccc3c(c2)OCCO3)C1 (configuration not stated)	-47	-6	0	7	23
N#CCc1ccc(NC(=O)/C=C/c2ccc([N+](=O)[O-])o2)cc1	-18	·	·	61*	·
CC1=C(C(=O)OCc2ccc3c(c2)OCO3)C(c2ccc(Cl)cc2)NC(=O)N1 (configuration not stated)	70*	-7	·	94*	39
O=C(C1CCCCC1)N1CC[C@@H]2[C@@H](CO)Nc3ccc(Br)cc3[C@@H]21	·	·	0	·	-7
O=c1c2c(nc3cc(-c4ccc(F)cc4)[nH]n13)CCCC2	56*	·	·	80*	?
O=C1CC(NC23CC4CC(CC(C4)C2)C3)C(=O)N1c1ccc2c(c1)OCO2 (configuration not stated)	56*	-4	·	33	-8
Cc1cc(O)cc(O)c1-c1onc(C(F)(F)F)c1-c1cscn1	·	·	·	52*	·
COc1cc([N+](=O)[O-])ccc1-c1ccc(/C=C2\C(=O)ON=C2c2ccccc2)o1	-2	-4	0	68*	-3
COc1ccc(/C=C(/C(=O)c2cccs2)N2C=CC=CC2=C(C#N)C#N)cc1	40	-5	2	34	·
O=C(O/N=C\c1ccc(N2CCCCC2)c([N+](=O)[O-])c1)c1cccc(Cl)c1	12	·	·	-9	·
SMILES	TROY NFkB inh	CaV13 ICDI inh	Xi reactivation	TWEAK Fn14 block	LGR2 antag
COc1cc(/C=N/NC(=O)c2nnn(-c3nonc3N)c2C(C)C)ccc1OCc1ccccc1	37	-5	0	62*	-3
O=C(OCCNc1nc(-c2ccccc2)nc2ccccc12)c1cccnc1	-1	-5	0	12	2
CNC[C@@H]1Oc2ccc(NS(=O)(=O)c3cn(C)cn3)cc2CC(=O)N([C@H](C)CO)C[C@H]1C	·	·	0	·	16
C[C@@H]1CCCCO[C@@H](CN(C)C(=O)Cc2ccccc2)[C@@H](C)CN([C@H](C)CO)C(=O)c2cc(NC(=O)CCCCCC(=O)Nc3ccccc3N)ccc2O1	·	·	1	·	16
CC1Cc2ccccc2N1C(=O)COC(=O)c1ccccc1NCCO (configuration not stated)	25	-6	0	57*	5
CCCCOC(=O)C1C2C=C[C@]3(CN(C(C)c4ccc(OC)cc4)C(=O)[C@H]13)O2 (some centres not stated)	·	·	·	89*	·
CCNC(=O)[C@H]1[C@H](CO)[C@H]2Cn3c(ccc(/C=C/c4ccccc4)c3=O)[C@H]2N1C(C)=O	·	·	0	·	-7
Clc1ccc2ccc3cccnc3c2n1	-22	-2	0	-7	-5
OC(CNCC(c1ccc(Cl)cc1Cl)c1c[nH]c2ccccc12)c1ccccc1 (configuration not stated)	79*	1	0	74*	102*
O=C(C[C@@H]1CC[C@@H]2[C@H](COC[C@H](O)CN2Cc2cc(F)cc(F)c2)O1)Nc1nccs1	·	·	0	·	-6
CCOC(=O)C1=C(N)Oc2cc(C)[nH]c(=O)c2C1c1ccncc1 (configuration not stated)	·	·	·	76*	·
C[C@@H]1CN([C@@H](C)CO)C(=O)c2cc(NC(=O)c3ccncc3)ccc2O[C@H]1CN(C)Cc1ccc(Oc2ccccc2)cc1	·	·	0	·	0
C[N+](C)(C)CCC(=O)N1C/C(=C/c2ccccc2)C(=O)/C(=C\c2ccccc2)C1	10	-4	0	28	9
Cc1sc2ncnc(N3CCC(C(=O)NNC(=O)COc4ccc(Cl)cc4)CC3)c2c1C	50*	-3	0	87*	13
C[C@H]1CCCCO[C@@H](CN(C)Cc2ccc(C(F)(F)F)cc2)[C@@H](C)CN([C@@H](C)CO)C(=O)c2cc(N(C)C)ccc2O1	·	·	-1	·	2
CCNc1nc(NCC)n2c(SC(C(=O)Nc3cc(Cl)cc(Cl)c3)c3ccccc3)nnc2n1 (configuration not stated)	47	-3	0	67*	2
COc1ccccc1C=NN1C(=O)CSC1=S	-16	-6	1	-7	-3
